Test results as given in ChEMBL document CHEMBL1122142, “Synthesis and antiinflammatory activity of hexahydrothiopyrano[4,3-c]pyrazoles and related analogues” (J Med Chem, 1982).

Key:
Mus musculus [1] = assay: Inhibition of Mouse Active Arthus reaction following 150 mg/Kg i.p.; 41-60% inhibition.; assay type: functional; settings: Mus musculus, ip
Mus musculus [2] = assay: The compound was evaluated for the mouse active Arthus (MAA) reaction activity expressed as inhibitory dose after oral administration; assay type: functional; settings: read-out: ID50 (the source's name)
Procedure, shortened: (§1)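 CD-1 mice were sensitized ip with a 1:1 Freund's complete adjuvant emulsion containing BSA in saline, 5 weeks before challenge. Compound was suspended in 1% Na CMC in pyrogen-free saline and given as one ip or oral dose 1 h before skin challenge with BSA. Screening doses were 150 mg/kg ip and 300 mg/kg po, with some at 75 or 50 mg/kg ip. Lesions were excised 3.5 h after challenge and weighed against controls.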

Rattus norvegicus [3] = assay: Carrageenan-induced edema was determined after intraperitoneal administration; settings: ip, read-out: ID50 (the source's name)
[4] = The acute toxicity as LD50 value was determined in mice for intraperitoneally administration; assay type: organism-based; settings: mouse, in vivo, ip
[5] = Acute toxicity as LD50 value was determined in mice administered orally; assay type: organism-based; settings: mouse, in vivo, po
[6] = Therapeutic ratio was determined for intraperitoneal administration; assay type: ADME; settings: ip; read-out: TR
Rattus norvegicus [7] = assay: Adjuvant-induced arthritis was determined for a dose of 75 mg/kg oral administration
[8] = Acute toxicity as LD50 value was determined in mice administered intraperitoneally; assay type: organism-based; settings: mouse, in vivo, ip
Mus musculus [9] = assay: The compound was evaluated for the mouse active Arthus (MAA) reaction activity expressed as inhibitory dose after ip administration; assay type: functional; settings: read-out: ID50 (the source's name); procedure, shortened: as §1
Rattus norvegicus [10] = assay: Adjuvant-induced arthritis was determined for a dose of 150 mg/kg administered intraperitoneally; settings: ip
Rattus norvegicus [11] = assay: Adjuvant-induced arthritis was determined for a dose of 75 mg/kg intraperitoneal administration; settings: ip
Rattus norvegicus [12] = assay: Carrageenan-induced edema was determined after oral administration of a dose of; settings: read-out: ID50 (the source's name)
Cavia porcellus [13] = assay: Delayed hypersensitivity skin reaction (DHSR) activity was determined after a dose of 50 mg/kg; 6/15
Mus musculus [14] = assay: Mouse active Arthus (MAA) reaction activity was determined for an oral dose of 300 mg/kg administration in mouse; 21-30%; assay type: functional
Rattus norvegicus [15] = assay: Adjuvant-induced arthritis was determined for a dose of 150 mg/kg administered orally; settings: po
Cavia porcellus [16] = assay: Tested in delayed hypersensitivity skin reaction (DHSR) after subcutaneous administration, activity reported as percent inhibition of erythema/induration of lesion; 11/66; assay type: functional
Mus musculus [17] = assay: Inhibition of Mouse active Arthus (MAA) reaction activity was determined for peroral dose of 150 mg/kg in mouse; 21-30%; assay type: functional; settings: route oral
Cavia porcellus [18] = assay: Tested in delayed hypersensitivity skin reaction (DHSR) after subcutaneous administration, activity reported as percent inhibition of erythema/induration of lesion; 14/11; assay type: functional
Mus musculus [19] = assay: Inhibition of Mouse active Arthus (MAA) reaction activity was determined for peroral dose of 300 mg/kg in mouse; assay type: functional; settings: route oral
Mus musculus [20] = assay: Carrageenan-induced edema was determined value for oral administration; assay type: functional; settings: read-out: ID50 (the source's name)
Procedure, shortened: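 Adult male Sprague-Dawley (CD) rats, 160–200 g. Single dose in 1% CMC given 2 h before footpad injection of 0.05 mL 1% carrageenin in pyrogen-free saline. Paws removed and weighed at 3 h, with the contralateral paw as control. ID50 is the dose giving 50% edema inhibition.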

Cavia porcellus [21] = assay: Tested in delayed hypersensitivity skin reaction (DHSR) after subcutaneous administration, activity reported as percent inhibition of erythema/induration of lesion; 16/52; assay type: functional
Mus musculus [22] = assay: Inhibition of Mouse active Arthus (MAA) reaction activity was determined for peroral dose of 300 mg/kg in mouse; 31-40%; assay type: functional; settings: route oral
[23] = Therapeutic ratio was determined for peroral administration; settings: po; read-out: TR
Cavia porcellus [24] = assay: The compound was evaluated for the delayed hypersensitivity skin reaction (DHSR) activity after subcutaneous administration; 23/37
Cavia porcellus [25] = assay: Tested in delayed hypersensitivity skin reaction (DHSR) after subcutaneous administration, activity reported as percent inhibition of erythema/induration of lesion; 0/8; assay type: functional
Mus musculus [26] = assay: Inhibition of Mouse active Arthus (MAA) reaction activity was determined for an ip dose of 150 mg/kg in mouse; 21-30%; assay type: functional; settings: route intraperitoneal
Mus musculus [27] = assay: Mouse active Arthus (MAA) reaction activity was determined for an ip dose of 150 mg/kg in mouse; assay type: functional; settings: route intraperitoneal
Cavia porcellus [28] = assay: Tested in delayed hypersensitivity skin reaction (DHSR) after subcutaneous administration, activity reported as percent inhibition of erythema/induration of lesion; 4/0; assay type: functional
Procedure, shortened: (§2)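 Male Hartley guinea pigs were sensitized with Mycobacterium tuberculosis in Freund's incomplete adjuvant, injected into each hind footpad and subcutaneously at the neck. After 3 weeks, 1.2 μg PPD was given intradermally. Compound in sesame oil was given sc, 3 animals per group, 30 min before and 5 h after PPD; screening dose 50 mg/kg.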

Cavia porcellus [29] = assay: Tested in delayed hypersensitivity skin reaction (DHSR) after subcutaneous administration, activity reported as percent inhibition of erythema/induration of lesion; 24/32; assay type: functional; procedure, shortened: as §2
Mus musculus [30] = assay: The compound was evaluated for the mouse active Arthus (MAA) reaction activity for an ip dose of 150 mg/kg in mouse; 31-40%; assay type: functional; settings: route intraperitoneal; procedure, shortened: as §1
Cavia porcellus [31] = assay: Tested in delayed hypersensitivity skin reaction (DHSR) after subcutaneous administration, activity reported as percent inhibition of erythema/induration of lesion; 15/42; assay type: functional
Cavia porcellus [32] = assay: Tested in delayed hypersensitivity skin reaction (DHSR) after subcutaneous administration, activity reported as percent inhibition of erythema/induration of lesion; 12/45; assay type: functional
Mus musculus [33] = assay: The compound was evaluated for the mouse active Arthus (MAA) reaction activity for peroral dose of 300 mg/kg in mouse; 31-40%; assay type: functional; settings: route oral; procedure, shortened: as §1
Mus musculus [34] = assay: The compound was evaluated for the mouse active Arthus (MAA) reaction activity for an ip dose of 150 mg/kg in mouse; assay type: functional; settings: route intraperitoneal; procedure, shortened: as §1
Cavia porcellus [35] = assay: Tested in delayed hypersensitivity skin reaction (DHSR) after subcutaneous administration, activity reported as percent inhibition of erythema/induration of lesion; 7/6; assay type: functional; procedure, shortened: as §2

CC(=O)N1N=C2/C(=C/c3cccc(C(F)(F)F)c3)CS(=O)(=O)CC2C1c1cccc(C(F)(F)F)c1 (stereo not given)
inhibition in vivo at 150 mg/kg (Mus musculus [1]): 41%
ED50 (Mus musculus [2]): > 600 mg/kg
ED50 (Rattus norvegicus [3]): > 150 mg/kg
LD50 [4]: > 4000 mg/kg
LD50 [5]: > 7200 mg/kg
selectivity ratio [6]: 24
inhibition in vivo at 75 mg/kg (Rattus norvegicus [7]): 0%
LD50 [8]: > 3200 mg/kg
ED50 (Mus musculus [9]): 112 mg/kg
inhibition in vivo at 150 mg/kg (Rattus norvegicus [10]): 31%
inhibition in vivo at 75 mg/kg (Rattus norvegicus [11]): 22%
ED50 (Rattus norvegicus [12]): > 200 mg/kg
Activity (Cavia porcellus [13]): 6
inhibition in vivo at 300 mg/kg (Mus musculus [14]): 21%
inhibition in vivo at 150 mg/kg (Rattus norvegicus [15]): 7%

CN1CCN(CCCN2N=C3/C(=C/c4ccccc4)CSCC3C2c2ccccc2)CC1 (stereo not given)
inhibition in vivo at 150 mg/kg (Mus musculus [1]): 41%
Activity (Cavia porcellus [16]): 11
inhibition in vivo at 150 mg/kg (Mus musculus [17]): 21%

Cc1ccc(/C=C2\CS(=O)(=O)CC3C2=NN(CC(F)(F)F)C3c2ccc(C)cc2)cc1 (stereo not given)
inhibition in vivo at 150 mg/kg (Mus musculus [1]): 41%
Activity (Cavia porcellus [18]): 14
inhibition in vivo at 300 mg/kg (Mus musculus [19]): < 20%

COc1ccc2cc([C@H](C)C(=O)O)ccc2c1 [NAPROXEN]
ED50 (Mus musculus [20]): 411 mg/kg

Cc1ccc(/C=C2\CSCC3C2=NN(CCCN2CCN(C)CC2)C3c2ccc(C)cc2)cc1.O=C(O)/C=C\C(=O)O (stereo not given)
inhibition in vivo at 150 mg/kg (Mus musculus [1]): 41%
Activity (Cavia porcellus [21]): 16
inhibition in vivo at 300 mg/kg (Mus musculus [22]): 31%
ED50 (Mus musculus [9]): 58 mg/kg

COc1ccc2c(c1)c(CC(=O)O)c(C)n2C(=O)c1ccc(Cl)cc1 [INDOMETHACIN]
selectivity ratio [23]: 0.04
ED50 (Mus musculus [20]): 517 mg/kg

C(=C1/CSCC2C1=NNC2c1ccccc1)/c1ccccc1 (stereo not given)
inhibition in vivo at 150 mg/kg (Mus musculus [1]): 41%
Activity (Cavia porcellus [24]): 23

O=S1(=O)C/C(=C\c2ccc(Cl)cc2)C2=NN(c3ccccc3)C(c3ccc(Cl)cc3)C2C1 (stereo not given)
Activity (Cavia porcellus [25]): 0

CCCN1N=C2/C(=C/c3ccccc3)C[S+]([O-])CC2C1c1ccccc1 (single isomer, unassigned; isomer A)
inhibition in vivo at 150 mg/kg (Mus musculus [26]): 21%

C#CCN1N=C2/C(=C/c3ccccc3)CS(=O)(=O)CC2C1c1ccccc1 (stereo not given)
inhibition in vivo at 150 mg/kg (Mus musculus [27]): < 20%
Activity (Cavia porcellus [28]): 4

CCCN1N=C2/C(=C/c3ccc(Cl)cc3)CS(=O)(=O)CC2C1c1ccc(Cl)cc1 (stereo not given)
inhibition in vivo at 150 mg/kg (Mus musculus [1]): 41%
Activity (Cavia porcellus [29]): 24

CCCn1nc(-c2ccc(OC)cc2)c2c1/C(=C/c1ccc(OC)cc1)CSC2
inhibition in vivo at 150 mg/kg (Mus musculus [30]): 31%
Activity (Cavia porcellus [31]): 15

CCCN1N=C2/C(=C/c3ccc(OC)cc3)CSCC2C1c1ccc(OC)cc1 (stereo not given)
inhibition in vivo at 150 mg/kg (Mus musculus [1]): 41%
Activity (Cavia porcellus [32]): 12
inhibition in vivo at 300 mg/kg (Mus musculus [19]): < 20%

CN1CCN(CCCN2N=C3/C(=C/c4ccccc4)CS(=O)(=O)CC3C2c2ccccc2)CC1.O=C(O)/C=C\C(=O)O (stereo not given)
inhibition in vivo at 300 mg/kg (Mus musculus [33]): 31%
inhibition in vivo at 150 mg/kg (Mus musculus [34]): > 60%
Activity (Cavia porcellus [35]): 7

CCCn1nc(-c2ccccc2)c2c1/C(=C/c1ccccc1)COC2
inhibition in vivo at 150 mg/kg (Mus musculus [30]): 31%
